Data taken from ChEMBL document CHEMBL2062365, “Suppressive effects of coumarins from Mammea siamensis on inducible nitric oxide synthase expression in RAW264.7 cells” (Bioorg Med Chem, 2012).

Experiments:
[1] = tested on: RAW264.7; test: Antiinflammatory activity in mouse RAW264.7 cells assessed as inhibition of LPS-induced NO production relative to control; assay type: functional, cell-based
Procedure, shortened: (§1)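 RAW264.7 cells (DMEM, 10% FBS, 37 °C, 5% CO2) seeded at 2.5 × 10^5 cells/well. After 6 h, nonadherent cells were washed off. Adherent cells were exposed to test compound for 10 min, then to LPS (E. coli 055:B5, final 10 µg/mL) for 18 h. Supernatant nitrite was measured by Griess reaction. Inhibition % = (A−B)/(A−C)×100, with C as the no-LPS control. IC50 was read graphically; N = 4, mean ± SEM. CAPE was the reference.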

[2] = tested on: RAW264.7; test: Antiinflammatory activity in mouse RAW264.7 cells assessed as inhibition of LPS-induced NO production at 30 uM relative to control; assay type: functional; procedure, shortened: as §1

## Oc1c2ccccc2c2c3c(cccc13)N=N2 [SP-600125]
[1]
  IC50: 17 µM
[2]
  inhibition at 30 µM: 74.6%
